The list is not random: actives were taken first. Their share in the collection is about 3.5%.
RGS4 block: human RGS4 inhibition. AID 463165. B-score at 10 µM. HEK293 M3R/RGS4 inducible, Fluo-4 calcium flux; active compounds read high; triggered by carbachol at its EC20. 310,000 compounds, 0.45% hits. P49798;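 active = B-score, a plate-corrected calcium signal, over three deviations above library mean, with baseline fluorescence within five deviations of library mean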;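 note: RGS4 expression induced by doxycycline in cells with stable M3 receptor; B-score is computed from the integrated fluorescence ratio over baseline after carbachol; higher B-score means a larger calcium signal and so more RGS4 inhibition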
Target sequence (P49798 whole entry, looked up): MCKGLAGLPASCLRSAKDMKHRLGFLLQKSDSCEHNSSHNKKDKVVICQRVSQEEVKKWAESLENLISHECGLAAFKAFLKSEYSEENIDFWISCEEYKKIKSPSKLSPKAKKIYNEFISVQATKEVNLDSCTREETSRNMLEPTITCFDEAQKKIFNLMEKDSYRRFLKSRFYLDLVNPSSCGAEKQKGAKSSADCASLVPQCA
MrgX1 antagonist: blocks BAM8-22 activation of human MrgX1 receptor; MRGX1-HEK293 calcium flux, Fluo-4, BAM8-22 antagonism; active compounds read low; B-score at 10 µM; 310,000 compounds, 1.3% hits;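 active = calcium-response B-score plate-corrected more than 3 library SD below zero, starting fluorescence within 5 deviations, no agonist response on first addition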;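 note: peak minus trough fluorescence over baseline after final BAM8-22 challenge near maximal dose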
Target sequence (Q96LB2 whole entry, looked up): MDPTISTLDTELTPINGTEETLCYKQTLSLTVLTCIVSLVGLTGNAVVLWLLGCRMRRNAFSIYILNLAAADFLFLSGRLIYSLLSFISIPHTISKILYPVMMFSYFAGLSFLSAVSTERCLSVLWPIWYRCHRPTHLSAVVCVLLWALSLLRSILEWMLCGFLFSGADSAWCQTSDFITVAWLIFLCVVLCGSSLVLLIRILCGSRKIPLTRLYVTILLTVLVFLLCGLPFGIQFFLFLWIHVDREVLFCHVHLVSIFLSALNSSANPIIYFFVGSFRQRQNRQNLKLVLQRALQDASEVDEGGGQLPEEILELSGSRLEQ
MrgX1 allo act: human MrgX1 positive allosteric modulation, primary screen. MrgX1-HEK293, Fluo-4 calcium flux, FDSS; active compounds read high. 310,000 compounds, 0.63% hits. B-score at 10 µM. AID 588675. Q96LB2;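 active = plate-corrected calcium response at least 3 library SD above typical, normal starting fluorescence, not activating the receptor alone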;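 note: compound read alongside a low EC10 to EC30 dose of BAM8-22 agonist; peak minus trough fluorescence over baseline measured at the second addition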
MrgX1 agonist: human MrgX1 receptor agonism, primary screen; MrgX1-HEK293 cells, Fluo-4 calcium fluorescence, agonist mode; active compounds read high; B-score at 10 µM; 310,000 compounds, 0.44% hits; Q96LB2;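 active = calcium response B-score plate-corrected fluorescence ratio at least 3 library SD, with starting fluorescence B-score inside 5 SD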
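Material: HEK293 cells stably expressing human MrgX1 receptor | Quantity: 15,000 cells per well | Times: Cells plated overnight, dye loaded 0.5 h 37 °C, 0.5 h room temperature | Measured by: Kinetic Fluo-4 NW fluorescence of intracellular calcium | Control set: Positive and negative controls per plate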
RGS4 pot: potentiators or activators of RGS4; HEK293 M3R/inducible RGS4, carbachol calcium flux Fluo4; active compounds read low; B-score at 10 µM; 310,000 compounds, 0.92% hits;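 active = B-score of the integrated calcium signal more than 4 SD below the library mean, with starting fluorescence not abnormally high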;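 note: negative B-score means reduced calcium response which marks RGS4 activation or potentiation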
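Detection: kinetic calcium fluorescence imaging with Fluo4-AM dye, 2 µM / Material: HEK293 cells with stable M3R and inducible RGS4 / Schedule: recording 10 s baseline at 1 Hz, 100 s post-agonist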
Each line names hits and unclear results; the compound was inactive in the other large screens.

CSCCC(NS(=O)(=O)c1ccc2c(c1)c(=O)n(C)c(=O)n2C)C(=O)NC1CCN(Cc2ccccc2)CC1 (centres undefined)	none
CCNc1ccc(Br)cc(C(=O)/C=C/c2c(Cl)cccc2Cl)c1=O	MrgX1 antagonist -4.57
CC(=O)c1cccc(NC(=O)c2ccc3c(=O)n4c(nc3c2)CCCCC4)c1	none
CC(C)Cc1ccc(C(C)C(N)=Nc2ccc(O)cc2)cc1 (centres undefined)	MrgX1 allo act 9.96
COc1ccc(CNc2nc(-c3ccccc3)nn2C(=O)c2ccc([N+](=O)[O-])cc2)cc1	none
CC1C2CC(C/C2=N/NC(=O)c2cccs2)C1(C)C (centres undefined)	MrgX1 allo act 8.7
COCc1cc(Sc2cccc(Cl)c2Cl)nc(-c2ccccc2)n1	MrgX1 allo act 8.03
Cc1cc(=O)[nH]c(SCC(=O)Nc2ccc(S(N)(=O)=O)cc2)n1	none
CS(=O)(=O)/C(C#N)=C\c1cnc(S(=O)(=O)c2ccccc2)s1	MrgX1 agonist 29.5
CCOc1ccc(N2CC(=O)Nc3ccccc3NCC2=O)cc1	MrgX1 antagonist -5.9
COCCN=c1scc(-c2ccco2)n1/N=C/c1ccc(O)c(O)c1O	none (no result: RGS4 block, RGS4 pot)
Cn1c(C(=O)O)cnc1Sc1ncc(C(F)(F)F)cc1Cl	none
CCOc1ccc(NS(=O)(=O)c2ccc(C(=O)NCC3(N4CCCCC4)CCCCC3)cc2)cc1	MrgX1 antagonist -5.57
O=C(Nc1nc2c(F)cc(F)cc2s1)c1ccc([N+](=O)[O-])o1	MrgX1 allo act 8.65
COc1ccc(NS(=O)(=O)c2cccc(C(=O)NCC(c3ccc(OC)cc3)N3CCOCC3)c2)cc1 (centres undefined)	MrgX1 antagonist -4.7
C=CCOc1ccc(/C=C/C(=O)OCC(=O)N2CCCc3ccccc32)cc1	MrgX1 antagonist -9.46
COc1ccc(/C=C2/SC(=O)N(NS(=O)(=O)c3ccccc3)C2=S)cc1OC	MrgX1 agonist 27
Cc1ccc(S(=O)(=O)NC(=O)c2ccc(-c3ccc(-c4ccccc4)cc3)o2)c(C)c1	RGS4 pot -9.1
COCCNC(=O)/C(C#N)=C/c1c(N2CCCCCC2)nc2c(C)cccn2c1=O	none
Cc1nnc(SCc2cccc([N+](=O)[O-])c2)s1	RGS4 pot -7.1
CC1CCCN(C(=O)Cn2c(=O)oc3cc(S(=O)(=O)N4CCCCC4)ccc32)C1 (centres undefined)	none (no result: RGS4 block, RGS4 pot)
Cc1ccc(-c2ccc(/C=C3\SC(N4CCOCC4)=NC3=O)o2)cc1	none
COc1ccc(CCNC(=O)/C(C#N)=C2\N=C(NC(=O)c3ccco3)c3ccccc32)cc1	MrgX1 antagonist -4.7
N#C/C(=N/Nc1ccc(OC(F)(F)F)cc1)C(N)=S	none
Cc1cccc(N2CCN(C(=O)c3ccc4nc(-c5ccco5)c(-c5ccco5)nc4c3)CC2C)c1 (centres undefined)	MrgX1 antagonist -7.6
N#CC1=C(N)Oc2cc(O)c(Cl)cc2C1c1ccccc1F (centres undefined)	none
Cn1c(N2CCN(C(=O)Nc3ccc(F)cc3)CC2)nc2ccccc21	none
CCc1nc(SCC(=O)NC2CCCC2)c2c(=O)n(C)c(=O)n(C)c2n1	none
COc1cc([N+](=O)[O-])c(OC)cc1SCc1n[nH]c(=S)n1-c1ccc(C)cc1	none
O=C(N/N=C/c1ccc(O)cc1)c1ccc(COc2cc(Cl)ccc2Cl)o1	MrgX1 antagonist -5.2
COc1ccc(-c2csc(NC(=O)c3ccc(C(C)(C)C)cc3)c2C(=O)O)cc1	MrgX1 allo act 14
O=C(Nc1ccc([N+](=O)[O-])cc1Cl)c1cc(Cl)ccc1O	none (no result: RGS4 block, RGS4 pot)
C=CCn1c(SCC(=O)c2c(N)n(CCC)c(=O)n(C)c2=O)nc2sc(CC)cc2c1=O	none
CN=C(Nc1cc(C)nn1CCC#N)c1ccccc1	none
C=CCN(C(=O)Cc1cccs1)c1nc(-c2ccc(S(C)(=O)=O)cc2)cs1	none
Cc1cc(OCC(=O)Nc2ccc(N3CCN(C(=O)c4ccco4)CC3)cc2)cc(C)c1Cl	none
COc1cccc(C(=O)N2CCN(CCCc3ccccc3)CC2)c1OC	none (no result: RGS4 block, RGS4 pot)
O=C(Nc1ccncc1)c1ccc2ncsc2c1	none
CN1OC(Cn2cc(C#N)c(=O)n(C)c2=O)CC1c1ccccc1 (centres undefined)	MrgX1 antagonist -5.81
CC(C)CC(=O)O/N=C1\C(=O)N(Cc2ccc(Cl)cc2)c2ccc([N+](=O)[O-])cc21	RGS4 block 6.38
COc1ccc(CCN2C(=O)c3[nH]nc(-c4ccccc4O)c3C2c2cccc(Cl)c2)cc1 (centres undefined)	none
COc1ccc(NC(=S)N/N=C/c2cccn2Cc2ccc(F)cc2Cl)cc1	none
CC1(C#CC[N+]2(C)CCCCC2)CCC2C(O1)c1ccccc1OC2(C)C (centres undefined)	RGS4 pot -7
S=C(NCCc1ccccc1)N/N=C/C1CCCCC1	MrgX1 allo act 9.1
CC(=O)N(c1nc(/C=C\C(=O)O)cs1)c1ccccc1F	MrgX1 agonist 32
CC1=N/C(=C/c2ccc([N+](=O)[O-])cc2)C(=O)N1c1ccc(Cl)cc1Cl	MrgX1 allo act 15.1
Cc1ccccc1N1CCN(C2CCCN(C(=O)c3ccccn3)C2)CC1 (centres undefined)	none
Nc1nc(CN2CCc3ccccc3C2)nc(Nc2ccccc2)n1	none
COc1ccccc1NCC(O)Cn1c2ccccc2c2ccccc21 (centres undefined)	none
O=C(O)CCCCCCC1C(=O)NC(=O)N1CCC(O)C1CCCCC1 (centres undefined)	MrgX1 agonist 31
COc1ccc(-c2csc(NC(=O)c3ccccc3Br)c2C(=O)O)cc1	none
Cc1csc(N/N=C/c2ccc(O)c([N+](=O)[O-])c2)n1	MrgX1 antagonist -6.01
C=C(C)CNC(=S)N/N=C(\C)c1ccc(Cl)s1	MrgX1 antagonist -6.1
COc1ccc2c(c1)[nH]c1c(N3CCN(Cc4ccc5c(c4)OCO5)CC3)ncnc12	MrgX1 antagonist -6.1
Cn1c(=O)n(CCOc2ccc(Cl)cc2Cl)c2ccccc21	none
CC1(C)N=C(SCC(=O)Nc2ccc(Cl)cc2)C(c2ccc(Cl)cc2)=N1	RGS4 pot -7.95
CC1=C/C(=C\C=C(C#N)C#N)N(C)c2ccccc21	MrgX1 antagonist -5.7
CCCCCc1nc2ccccc2c(=O)n1N	none
CCOc1cc(/C=C2\C(=N)N3N=CSC3=NC2=O)ccc1OS(=O)(=O)c1ccccc1	MrgX1 agonist 57
CCOc1cc(CNc2cccc3ccccc23)cc(Br)c1OCC(=O)NC(C)(C)C	none
COc1ccc(C(=O)NC(=S)NNC(=O)Cc2cccs2)cc1	MrgX1 agonist 55
Cc1ccc2nc(/C(C#N)=C/c3ccccc3C(=O)O)[nH]c2c1	none
CCCCN(CCCNC(=O)c1c(C)cc(=O)oc1C)c1ccccc1	MrgX1 antagonist -7.92
COc1ccc(N(CC(=O)NCc2ccccc2OC)S(=O)(=O)c2c(C)nn(C)c2C)cc1	MrgX1 antagonist -6.27
COc1ccc(C(=O)N/N=C/c2c[nH]c3ccccc23)cc1	none
COc1c2c(nc3occc13)C(CC=C(C)C)(OC)C(=O)C=C2 (centres undefined)	MrgX1 allo act 12.3
